Compound activity: PubChem BioAssay, Broad Institute
KDM4C inh = inhibitors of GASC-1 (KDM4C) histone demethylase, primary screen, biochemical, single concentration HTS; GST-KDM4C 2-372, H3K9me3 peptide, LANCE TR-FRET; AID 720574, 2013; 96,000 tested, 0.15% active; Lysine-specific demethylase 4C (Homo sapiens), Q9H3R0; inhibition, % at 12.5 µM;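 active = mean replicate inhibition above about 25%, with at least 55% of replicates also reaching it, limit read from the data, passing the limit was not always enough; inconclusive = only one of those two conditions met; inactive = neither condition met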
Target sequence (Q9H3R0 2-372 limits assumed): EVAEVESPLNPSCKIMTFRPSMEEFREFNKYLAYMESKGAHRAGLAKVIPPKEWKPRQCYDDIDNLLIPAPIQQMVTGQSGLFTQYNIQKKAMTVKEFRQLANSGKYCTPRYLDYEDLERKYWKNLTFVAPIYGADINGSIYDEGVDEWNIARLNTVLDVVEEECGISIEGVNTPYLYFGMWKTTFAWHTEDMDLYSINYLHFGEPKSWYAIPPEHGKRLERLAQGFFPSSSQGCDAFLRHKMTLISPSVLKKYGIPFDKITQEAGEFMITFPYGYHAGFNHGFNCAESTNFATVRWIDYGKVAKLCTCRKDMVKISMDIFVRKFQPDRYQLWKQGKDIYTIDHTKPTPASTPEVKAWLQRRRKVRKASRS
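System: N-terminal GST-fused human GASC-1 (KDM4C) fragment, residues 2-372 / Amount: 10 nM GST-KDM4C in enzyme reaction / Also added: H3K9me3 peptide with Fe(II)/2OG / Times: 30 min demethylation and 1 h detection at room temperature / Signal: LANCE TR-FRET / Read-out basis: Fall in 671/618 emission ratio as inhibition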
T cruzi growth-1 = T. cruzi intracellular proliferation inhibitors, primary screen, cell-based, beta-gal Tulahuen parasites, NIH3T3 host, luminescence | T. cruzi beta-gal in NIH3T3, GalScreen luminescence, 90 h | inhibition, % at 8.34 µM | 77,000 tested, 5.9% active;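 active = mean inhibition above about 93%, with at least 55% of replicates each passing it, limit read from the data, passing the limit was not always enough; inconclusive = only one of those two conditions holds; inactive = neither condition holds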
IDH1 R132H inh = inhibitors of IDH1 R132H reductase, primary screen, biochemical, plate reader, single point; AID 624101, 2012; inhibition, % at 10 µM; Isocitrate dehydrogenase [NADP] cytoplasmic (Homo sapiens), O75874; diaphorase/resazurin fluorescence, 60 min; 70,000 tested, 0.18% active; in the data active = inhibition above about 34%; inconclusive = no clear call, values can overlap the other calls; inactive = below about 11%;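 note: 0% = DMSO and 100% = no enzyme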
Target sequence (O75874 whole entry R132H): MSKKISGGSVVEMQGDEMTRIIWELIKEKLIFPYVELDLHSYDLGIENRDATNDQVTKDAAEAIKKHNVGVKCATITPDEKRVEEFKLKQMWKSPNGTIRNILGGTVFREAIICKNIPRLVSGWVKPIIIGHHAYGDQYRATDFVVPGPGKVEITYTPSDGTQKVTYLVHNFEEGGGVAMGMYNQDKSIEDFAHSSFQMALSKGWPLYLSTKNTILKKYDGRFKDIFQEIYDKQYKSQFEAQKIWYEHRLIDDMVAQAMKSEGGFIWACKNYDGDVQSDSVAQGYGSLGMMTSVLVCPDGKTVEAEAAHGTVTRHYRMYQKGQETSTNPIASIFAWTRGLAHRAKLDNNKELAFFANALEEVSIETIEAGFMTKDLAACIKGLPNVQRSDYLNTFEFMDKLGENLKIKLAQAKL
T cruzi growth-2 = T. cruzi intracellular proliferation inhibitors, confirmation, cell-based, NIH3T3 host, beta-gal parasite, luminescence, cherry-pick; T. cruzi beta-gal in NIH3T3, GalScreen luminescence, 90 h; 5,600 tested, 72% active; inhibition, % at 8.35 µM; AID 651739, 2012; shares compounds with T cruzi growth-1;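 active = mean replicate inhibition above about 95% and at least 55% of replicates individually reaching it, limit read from the data; inconclusive = only one of the two criteria is met; inactive = neither criterion is met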
T cruzi growth-3 = inhibitors of intracellular T. cruzi replication, confirmation, NIH3T3 host cells, beta-gal parasites, cherry-pick, set 2 | shares compounds with T cruzi growth-1 | T. cruzi beta-gal in NIH3T3, GalScreen luminescence, 90 h | inhibition, % at 2.09 µM | 5,600 tested, 21% active | AID 651740, 2012;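 active = mean inhibition above about 95%, with at least 55% of replicates also reaching it, limit read from the data; inconclusive = meets just one of the two conditions; inactive = meets neither condition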;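 note: plate controls were neutral control median for no effect and positive control median for full effect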
3T3 cytotox = cytotoxicity in mouse NIH/3T3 fibroblasts, confirmation, cytotoxicity control for T. cruzi proliferation inhibitor project, cell-based, cherry-pick, single point; shares compounds with T cruzi growth-1; NIH/3T3 viability, CellTiter-Glo ATP luminescence, 90 h; cytotoxicity (signal decrease), % at 8.35 µM; 5,600 tested, 14% active;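 active = mean signal decrease across replicates above about 35% based on untreated-well scatter, with enough replicates individually passing, limit read from the data; inconclusive = no rule stated though some were filed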;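 note: 0% = median of neutral control wells and 100% = median of positive control wells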
3T3 cytotox 2 = NIH/3T3 fibroblast cytotoxicity, confirmation, cytotoxicity control, cell-based, cherry-pick, single point, set 2; shares compounds with T cruzi growth-1; NIH/3T3 viability, CellTiter-Glo ATP luminescence, 90 h; inhibition, % at 24.9 µM; 5,600 tested, 56% active;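 active = mean loss of cell viability signal at or above a set limit, and enough replicates individually reaching it; inconclusive = meets only the mean limit or only the replicate share; inactive = meets neither condition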;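 note: 0% = median of neutral control wells and 100% = median of positive control wells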
* marks the source's active call; other numbers are inactive results; ? = inconclusive; nt = no result shown. The entries come from a sample that favours hits as a whole.

SMILES | KDM4C inh | T cruzi growth-1 | IDH1 R132H inh | T cruzi growth-2 | T cruzi growth-3 | 3T3 cytotox | 3T3 cytotox 2
Cc1noc(C)c1S(=O)(=O)Nc1ccc2c(c1)C(=O)N([C@H](C)CO)C[C@@H](C)[C@H](CN(C)C(=O)Nc1ccc(C(F)(F)F)cc1)OCCCC[C@@H](C)O2 | 0 | 121 | -1 | nt | nt | nt | nt
CN1c2ccc(-c3cccc(C#N)c3)cc2[C@@H]2[C@@H](CCN2C(=O)Cc2ccccn2)[C@@H]1CO | -1 | 106* | nt | 102* | 51 | -11 | 36*
O=C(CSc1n[nH]c(-c2ccc(Cl)cc2)n1)NC1CC2CCC1C2 (centres undefined) | nt | nt | 0 | nt | nt | nt | nt
COc1ccc(NC(=O)Nc2ccc3c(c2)C(=O)N(C)C[C@H](OC)[C@H](C)CN[C@H](C)CO3)cc1 | 1 | -20 | nt | nt | nt | nt | nt
C[C@@H](O)C#Cc1ccc2c(c1)O[C@H](CN(C)Cc1ccccn1)[C@@H](C)CN([C@@H](C)CO)S2(=O)=O | 1 | 12 | 4 | nt | nt | nt | nt
C[C@H]1CCCCO[C@@H](CN(C)C(=O)Nc2ccc(F)cc2)[C@@H](C)CN([C@@H](C)CO)C(=O)c2cc(NC(=O)Nc3ccc(C(F)(F)F)cc3)ccc2O1 | -1 | 102* | 1 | 102* | 111* | 7 | 14
CN1CCCCN2[C@@H](CO)[C@@H](c3ccc(-c4cccnc4)cc3)[C@@H]2C1 | -1 | 92 | nt | nt | nt | nt | nt
COc1cccc(S(=O)(=O)N(C)C[C@H]2OCc3cn(nn3)CCCC(=O)N([C@@H](C)CO)C[C@H]2C)c1 | 0 | 43 | nt | nt | nt | nt | nt
C[C@@H]1CCCCO[C@@H](CN(C)S(=O)(=O)c2cccs2)[C@@H](C)CN([C@H](C)CO)C(=O)c2cc(NS(=O)(=O)c3ccccc3)ccc2O1 | nt | -13 | nt | nt | nt | nt | nt
CO[C@@H]1CN(C)C(=O)c2ccc(NC(=O)C3CC3)cc2OC[C@H](C)N(Cc2cccnc2)C[C@H]1C | 0 | nt | 0 | nt | nt | nt | nt
O=C(NC1CCCC1)N1CCCCN2[C@H](CO)[C@@H](c3ccc(/C=C/c4ccccc4)cc3)[C@@H]2C1 | -3 | 107* | nt | 100* | 101* | 20 | 104*
O=C(O)COc1cccc(NC(=O)c2ccc(I)cc2)c1 | nt | nt | 1 | nt | nt | nt | nt
COc1ccc(S(=O)(=O)Nc2ccc3c(c2)C(=O)N([C@@H](C)CO)C[C@H](C)[C@H](CN(C)Cc2ccccc2)OCCCC[C@H](C)O3)cc1 | 0 | -1 | 0 | nt | nt | nt | nt
O=C(NC1CCCC1)N1CCCCN2[C@@H](CO)[C@@H](c3ccc(-c4ccccc4)cc3)[C@@H]2C1 | -1 | ? | nt | 98* | 57 | 13 | 103*
Cc1ccccc1S(=O)(=O)NCC[C@H]1CC[C@@H](NC(=O)Nc2cccc(F)c2)[C@H](CO)O1 | 1 | 26 | 0 | nt | nt | nt | nt
O=S(=O)(N[C@H]1CC[C@@H](CCn2cc(-c3cccc(F)c3)nn2)O[C@H]1CO)c1ccc(Cl)cc1 | -2 | 111* | -1 | 56 | 27 | -13 | 18
C[C@H]1CN([C@@H](C)CO)S(=O)(=O)c2ccc(-c3cncnc3)cc2O[C@@H]1CN(C)Cc1cncnc1 | -1 | 25 | 0 | nt | nt | nt | nt
CCCC#Cc1ccc2c(c1)O[C@H](CN(C)C(=O)C1CCCCC1)[C@@H](C)CN([C@@H](C)CO)S2(=O)=O | 0 | 95* | 4 | 88 | 100* | -25 | 104*
COc1ccc(S(=O)(=O)Nc2ccc3c(c2)CC(=O)N([C@@H](C)CO)C[C@@H](C)[C@@H](CN(C)Cc2ccccc2)O3)cc1 | nt | 74 | nt | nt | nt | nt | nt
CCCC(=O)Nc1ccc2c(c1)C(=O)N(C)C[C@H](OC)[C@H](C)CN(C(=O)CC)[C@H](C)CO2 | 1 | -24 | 0 | nt | nt | nt | nt
N#C[C@H]1[C@H](c2ccc(C3=CCCCC3)cc2)[C@@H](CO)N1S(=O)(=O)c1cccc(F)c1 | 1 | 47 | nt | nt | nt | nt | nt
COc1ccc(CN(C)C[C@H]2OCCCC[C@@H](C)Oc3ccc(NC(=O)C4CCCCC4)cc3C(=O)N([C@@H](C)CO)C[C@H]2C)cc1 | 0 | 105* | 1 | 84 | 47 | 6 | 76*
O=C(C[C@@H]1CC[C@@H]2[C@H](COC[C@@H](O)CN2Cc2cc(F)ccc2F)O1)N1CCc2ccccc2C1 | 2 | 65 | nt | nt | nt | nt | nt
COc1ccc(C#Cc2ccc3c(c2)[C@H]2[C@H](CCN2C(C)=O)[C@@H](CO)N3C)cc1 | 2 | 80 | nt | nt | nt | nt | nt
C[C@H](CO)N1C[C@H](C)[C@H](CN(C)Cc2ccc(C(F)(F)F)cc2)Oc2c(NC(=O)c3ccc(-c4nccs4)cc3)cccc2C1=O | 1 | ? | nt | 108* | 87 | 12 | -10
SMILES | KDM4C inh | T cruzi growth-1 | IDH1 R132H inh | T cruzi growth-2 | T cruzi growth-3 | 3T3 cytotox | 3T3 cytotox 2
CO[C@H]1CN(C)C(=O)c2ccc(NS(=O)(=O)c3cccc(Cl)c3)cc2OC[C@H](C)NC[C@@H]1C | -1 | nt | nt | nt | nt | nt | nt
Cc1noc(C)c1NC(=O)N(C)C[C@H]1Oc2ccc(NS(=O)(=O)c3c(C)noc3C)cc2C(=O)N([C@H](C)CO)C[C@H]1C | 0 | 15 | 0 | nt | nt | nt | nt
C[C@H]1CCCCO[C@@H](CN(C)C(=O)Nc2ccc(F)cc2)[C@@H](C)CN([C@@H](C)CO)C(=O)c2cc(NC(=O)c3ccccc3)ccc2O1 | -2 | ? | nt | ? | 26 | -4 | -2
C/C=C/c1ccc([C@@H]2[C@@H](C#N)N(c3nc(CC)cs3)[C@H]2CO)cc1 | -2 | 93 | nt | nt | nt | nt | nt
C[C@H]1CN([C@@H](C)CO)C(=O)Cc2cc(NC(=O)Nc3ccc(C(F)(F)F)cc3)ccc2O[C@H]1CN(C)Cc1ccc(Cl)c(Cl)c1 | 0 | 22 | 5 | nt | nt | nt | nt
CC(C)C#Cc1ccc2c(c1)O[C@@H](CN(C)Cc1ccncc1)[C@H](C)CN([C@H](C)CO)S2(=O)=O | 0 | 119* | 1 | 106* | 102* | 63* | 104*
CO[C@H]1CN(C)C(=O)c2cc(NC(=O)Nc3ccccc3)ccc2OC[C@@H](C)N(C(=O)CN(C)C)C[C@@H]1C | -1 | -9 | 0 | nt | nt | nt | nt
Cc1cccc(S(=O)(=O)N(C)C[C@H]2OCc3ccccc3-c3c(n(C)c4ccccc34)C(=O)N([C@@H](C)CO)C[C@H]2C)c1 | 0 | 99* | 0 | 100* | 108* | -5 | 18
COCCNc1ncnc2c1cnn2-c1cccc(C)c1 | nt | nt | 0 | nt | nt | nt | nt
O=C(c1cccc(F)c1)N1CCCCN2[C@H](C1)[C@@H](c1ccc(-c3ccccc3)cc1)[C@@H]2CO | -2 | 62 | nt | nt | nt | nt | nt
